Measurements taken from ChEMBL document CHEMBL2331509, “Design, synthesis, characterization and anti-inflammatory evaluation of novel pyrazole amalgamated flavones” (2013).

Key:
Rattus norvegicus [1] = assay: Antiinflammatory activity in Wistar rat assessed as inhibition of carrageenan-induced paw volume at 100 mg/kg, po measured after 6 hrs of carrageenan challenge (reference value: 1.69 +/- 0.08 ml); type: functional
Rattus norvegicus [2] = assay: Antiinflammatory activity in Wistar rat assessed as inhibition of carrageenan-induced paw volume at 100 mg/kg, po measured after 1 hr of carrageenan challenge (reference value: 0.94 +/- 0.05 ml); type: functional
[3] = molecular target: T1, Prostaglandin G/H synthase 1 (Ovis aries) (UniProt P05979); assay: Inhibition of ovine COX1 assessed as appearance of oxidized N,N,N,N'- tetramethyl-p-phenylenediamine at 100 uM
T1 sequence (whole entry): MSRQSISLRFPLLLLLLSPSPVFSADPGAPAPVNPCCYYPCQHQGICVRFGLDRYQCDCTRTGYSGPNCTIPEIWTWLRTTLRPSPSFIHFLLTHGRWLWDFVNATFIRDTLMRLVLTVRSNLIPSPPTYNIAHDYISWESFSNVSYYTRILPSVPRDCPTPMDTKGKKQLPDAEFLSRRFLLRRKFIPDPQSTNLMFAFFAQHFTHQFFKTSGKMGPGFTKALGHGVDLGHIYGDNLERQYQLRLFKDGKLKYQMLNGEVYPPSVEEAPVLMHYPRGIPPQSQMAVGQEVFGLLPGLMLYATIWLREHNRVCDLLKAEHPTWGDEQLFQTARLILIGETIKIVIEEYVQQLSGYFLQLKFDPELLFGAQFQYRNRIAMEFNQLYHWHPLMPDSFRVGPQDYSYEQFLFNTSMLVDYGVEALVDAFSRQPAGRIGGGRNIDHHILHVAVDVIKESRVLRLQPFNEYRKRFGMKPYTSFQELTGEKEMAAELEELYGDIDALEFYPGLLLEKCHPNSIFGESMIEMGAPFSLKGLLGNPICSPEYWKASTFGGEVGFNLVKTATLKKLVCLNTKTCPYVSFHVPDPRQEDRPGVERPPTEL
Outline: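 Colorimetric ovine COX screening kit. The reaction held assay buffer, heme, COX-1 enzyme and test sample at 100 µM. The COX peroxidase activity was followed by the appearance of oxidized TMPD at 590 nm. Inhibition was calculated as (1 − T/C)×100, where C is the absorbance of the uninhibited well.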

Rattus norvegicus [4] = assay: Antiinflammatory activity in Wistar rat assessed as inhibition of carrageenan-induced paw volume at 100 mg/kg, po measured after 3 hrs of carrageenan challenge (reference value: 1.17 +/- 0.1 ml); type: functional
Mus musculus = assay: Antiinflammatory activity in mouse assessed as inhibition of acetic acid-induced vascular permeability by measuring Evan's blue dye leakage at 100 mg/kg, po administered 1 hr before acetic acid challenge measured after 30 mins; type: functional
Outline: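 Mice, n=6 per group, were dosed orally at 100 mg/kg; the vehicle was 2% gum acacia at 10 mL/kg. After 1 h they received 0.25 mL of 0.6% v/v acetic acid i.p., then immediately 10% w/v Evans blue at 10 mL/kg i.v. by tail vein. After 30 min they were killed with ether. The viscera were irrigated with 5 mL saline; the perfusate was filtered, made up to 10 mL, and dye read at 620 nm.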

SMILES | inhibition [3] | Activity (Rattus norvegicus [1]) | Activity (Rattus norvegicus [2]) | Activity (Rattus norvegicus [4]) | inhibition in vivo at 100 mg/kg (Mus musculus)
COc1cc(OC)c2c(=O)cc(-c3ccc(F)cc3F)oc2c1-c1ccnn1C | 51.6% | 1.44 mL | 0.78 mL | 1.01 mL | –
COc1cc(OC)c2c(=O)cc(-c3c(F)cccc3F)oc2c1-c1ccnn1C | 52.2% | 1.44 mL | 0.88 mL | 1.24 mL | –
COc1cc(OC)c(-c2cc(=O)c3c(OC)cc(OC)c(-c4ccnn4C)c3o2)c(OC)c1 | 45.7% | 0.97 mL | 0.83 mL | 0.95 mL | 72.3%
COc1cc(OC)c2c(=O)cc(-c3ccc(F)cc3)oc2c1-c1ccnn1C | 54.1% | 1.17 mL | 0.76 mL | 1.05 mL | 51.9%
COc1ccc(-c2cc(=O)c3c(OC)cc(OC)c(-c4ccnn4C)c3o2)cc1OC | 48.4% | 0.99 mL | 0.79 mL | 0.96 mL | 68.2%
COc1cc(OC)c2c(=O)cc(-c3cccc([N+](=O)[O-])c3)oc2c1-c1ccnn1C | 47.4% | 1.02 mL | 1.04 mL | 1 mL | 33.3%
COc1ccc2c(c1)c(CC(=O)O)c(C)n2C(=O)c1ccc(Cl)cc1 [INDOMETHACIN] | – | 0.78 mL | 0.86 mL | 0.95 mL | 70.4%
COc1cc(OC)c2c(=O)cc(-c3ccc(Cl)cc3Cl)oc2c1-c1ccnn1C | 46.1% | 1.32 mL | 0.89 mL | 1.11 mL | –
COc1cc(OC)c2c(=O)cc(-c3ccc(Br)cc3)oc2c1-c1ccnn1C | 54.1% | 1.11 mL | 0.81 mL | 0.99 mL | 35.1%
COc1cc(OC)c2c(=O)cc(-c3ccc4c(c3)OCO4)oc2c1-c1ccnn1C | 51.6% | 1.07 mL | 0.86 mL | 0.92 mL | 25.3%

The next lines start with results.

inhibition [3] | SMILES | Activity (Rattus norvegicus [1]) | Activity (Rattus norvegicus [2]) | Activity (Rattus norvegicus [4]) | inhibition in vivo at 100 mg/kg (Mus musculus)
54.1% | COc1cc(OC)c2c(=O)cc(-c3ccccc3)oc2c1-c1ccnn1C | 1.22 mL | 0.77 mL | 0.91 mL | –
60% | COc1cc(OC)c2c(=O)cc(-c3cccs3)oc2c1-c1ccnn1C | 1.55 mL | 0.91 mL | 1.18 mL | –
20.4% | COc1cc(OC)c2c(=O)cc(-c3ccco3)oc2c1-c1ccnn1C | 0.88 mL | 0.87 mL | 0.94 mL | 60.5%
48.9% | COc1cc(OC)c2c(=O)cc(-c3c(Cl)cccc3Cl)oc2c1-c1ccnn1C | 1.01 mL | 0.79 mL | 1.46 mL | 57.8%
52.8% | COc1cc(OC)c2c(=O)cc(-c3ccc(F)c(F)c3)oc2c1-c1ccnn1C | 1.2 mL | 0.79 mL | 0.99 mL | –
